Each block holds one compound with its values, some of them ahead of it. Calls of active or inactive are those of the source. The calls are words filed in the database; no cut-off is given here.
What was measured:
[1] = Chemical stability of the compound in MEM cell culture medium after 7 days by HPLC analysis; assay type: physicochemical; settings: read-out: Stability
How it was run: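 Compound incubated in MEM culture medium at 37 °C for 7 days, then analysed by HPLC on RX-C8 (5 μm) column with MeOH–water 90:10 (0.1% TFA), diode-array detection. Expressed as % of incubated compound recovered.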

[2] = tested on: B16-F10; test: Growth inhibition in mouse B16F10 after 3 days by MTT assay; assay type: functional; settings: B16-F10, 72 h
How it was run: (§1)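 Cells grown in RPMI with 10% heat-inactivated FCS, 4 mM glutamine, gentamicin and penicillin–streptomycin. Drug exposure 3 days, growth read by MTT colorimetric assay. Nine concentrations from 0.01 to 100 μM in semilog steps, six replicates each; IC50 derived per cell line.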

[3] = tested on: T98G; test: Growth inhibition in apoptosis-resistant human T98G after 3 days by MTT assay; assay type: functional; settings: 72 h; how it was run: as §1
[4] = tested on: MCF7; test: Growth inhibition in apoptosis-sensitive human MCF7 after 3 days by MTT assay; assay type: functional; settings: MCF7, 72 h; how it was run: as §1
[5] = tested on: PC-3; test: Growth inhibition in apoptosis-sensitive human PC3 after 3 days by MTT assay; assay type: functional; settings: PC-3, 72 h; how it was run: as §1
[6] = tested on: SK-MEL-28; test: Growth inhibition in apoptosis-resistant human SK-MEL-28 after 3 days by MTT assay; assay type: functional; settings: SK-MEL-28, 72 h; how it was run: as §1
[7] = tested on: Hs 683; test: Growth inhibition in apoptosis-sensitive human Hs683 after 3 days by MTT assay; assay type: functional; settings: Hs 683, 72 h; how it was run: as §1
[8] = Growth inhibition in apoptosis-resistant human U373 after 3 days by MTT assay; assay type: functional, U-373MG ATCC; settings: U373 MG, 72 h; how it was run: as §1
[9] = tested on: A549; test: Growth inhibition in apoptosis-resistant human A549 after 3 days by MTT assay; assay type: functional; settings: A549, 72 h; how it was run: as §1
[10] = target: Megakaryocyte-associated tyrosine-protein kinase (Homo sapiens) (UniProt P42679); test: Inhibition of MATK at 1 uM by radiometric assay
[11] = tested on: U-373MG ATCC; test: Induction of apoptosis in human U373 cells assessed as proapoptotic effect at 10 uM after 48 to 72 hrs by TUNEL-based flow cytometric analysis; assay type: functional, cell-based
How it was run: (§2)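 A549 NSCLC and U373 GBM cells were treated 48 or 72 h and analysed with the APO AF kit. TUNEL labelling ran 1 h at 37 °C, followed by propidium iodide (5 μg/mL) with RNase. Apoptotic fraction and % cells in G1 were measured by flow cytometry. Kit negative/positive controls and 1 μM narciclasine-treated PC-3 cells served as controls.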

[12] = tested on: U-373MG ATCC; test: Inhibition of trypsin-like activity of 20S proteasome in human U373 cells at 7 uM after 2 days by bioluminescence assay; assay type: cell-based
How it was run: (§3)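 U373 GBM cells seeded at 5000 cells/mL and grown 48 h, then treated for two days. Cells washed in PBS and permeabilised with 0.025% digitonin. Proteasome-Glo reagent added with Suc-LLVY-Glo (chymotrypsin-like), Z-LRR-Glo (trypsin-like) or Z-nLPnLD-Glo (caspase-like) substrate. Luminescence read after 10 min in the dark and normalised to a parallel MTT viability assay; triplicates. MG-132 at 0.5 μM used as reference.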

[13] = tested on: A549; test: Cytostatic activity against human A549 cells assessed as accumulation of cells in G1 phase at 10 uM after 48 to 72 hrs by TUNEL-based flow cytometric analysis; assay type: functional, cell-based; how it was run: as §2
[14] = target: Tyrosine-protein kinase Fes/Fps (Homo sapiens) (UniProt P07332); test: Inhibition of FES at 1 uM by radiometric assay
How it was run: (§4)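 Radiometric ³³PanQinase activity assay across a panel of 333 protein kinases. Compound added from a 2 × 10⁻⁵ M working solution in 10% DMSO (diluted in water from a 100% DMSO stock), giving 1 μM final in the assay.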

[15] = target: Insulin-like growth factor 1 receptor (Homo sapiens) (UniProt P08069); test: Inhibition of IGF-R1 at 1 uM by radiometric assay
[16] = tested on: U-373MG ATCC; test: Inhibition of trypsin-like activity of 20S proteasome in human U373 cells at 60 uM after 2 days by bioluminescence assay; assay type: cell-based; how it was run: as §3
[17] = tested on: U-373MG ATCC; test: Inhibition of chymotrypsin-like activity of 20S proteasome in human U373 cells at 0.5 uM after 2 days by bioluminescence assay; assay type: cell-based; how it was run: as §3
[18] = target: Tyrosine-protein kinase Fyn (Homo sapiens) (UniProt P06241); test: Inhibition of FYN at 1 uM by radiometric assay
[19] = tested on: U-373MG ATCC; test: Inhibition of caspase-like activity of 20S proteasome in human U373 cells at 0.5 uM after 2 days by bioluminescence assay; assay type: cell-based; how it was run: as §3
[20] = tested on: U-373MG ATCC; test: Cytostatic activity against human U373 cells assessed as accumulation of cells in G1 phase at 10 uM after 48 to 72 hrs by TUNEL-based flow cytometric analysis; assay type: functional, cell-based; how it was run: as §2
[21] = tested on: U-373MG ATCC; test: Inhibition of trypsin-like activity of 20S proteasome in human U373 cells at 0.5 uM after 2 days by bioluminescence assay; assay type: cell-based; how it was run: as §3
[22] = target: Ephrin type-B receptor 4 (Homo sapiens) (UniProt P54760); test: Inhibition of EPHB4 at 1 uM by radiometric assay; how it was run: as §4
[23] = target: Ephrin type-B receptor 1 (Homo sapiens) (UniProt P54762); test: Inhibition of EPHB1 at 1 uM by radiometric assay; how it was run: as §4
[24] = tested on: U-373MG ATCC; test: Inhibition of chymotrypsin-like activity of 20S proteasome in human U373 at 7 uM after 2 days by bioluminescence assay; assay type: cell-based; how it was run: as §3
[25] = target: Fibroblast growth factor receptor 2 (Homo sapiens) (UniProt P21802); test: Inhibition of FGFR2 at 1 uM by radiometric assay; how it was run: as §4
[26] = tested on: A549; test: Induction of apoptosis in human A549 cells assessed as proapoptotic effect at 10 uM after 48 to 72 hrs by TUNEL-based flow cytometric analysis; assay type: functional, cell-based; how it was run: as §2
[27] = tested on: U-373MG ATCC; test: Inhibition of caspase-like activity of 20S proteasome in human U373 cells at 7 uM after 2 days by bioluminescence assay; assay type: cell-based; how it was run: as §3
[28] = target: T1, Peroxisome proliferator-activated receptor gamma (Homo sapiens) (UniProt P37231); test: Activation of PPARgamma activity in human U373 cells at 90 uM after 6 hrs by spectrophotometric analysis relative to control; assay type: cell-based; settings: U-373MG ATCC, 7 uM, in the assay text read “at 7 uM” for “at 90 uM”
T1 sequence (whole entry): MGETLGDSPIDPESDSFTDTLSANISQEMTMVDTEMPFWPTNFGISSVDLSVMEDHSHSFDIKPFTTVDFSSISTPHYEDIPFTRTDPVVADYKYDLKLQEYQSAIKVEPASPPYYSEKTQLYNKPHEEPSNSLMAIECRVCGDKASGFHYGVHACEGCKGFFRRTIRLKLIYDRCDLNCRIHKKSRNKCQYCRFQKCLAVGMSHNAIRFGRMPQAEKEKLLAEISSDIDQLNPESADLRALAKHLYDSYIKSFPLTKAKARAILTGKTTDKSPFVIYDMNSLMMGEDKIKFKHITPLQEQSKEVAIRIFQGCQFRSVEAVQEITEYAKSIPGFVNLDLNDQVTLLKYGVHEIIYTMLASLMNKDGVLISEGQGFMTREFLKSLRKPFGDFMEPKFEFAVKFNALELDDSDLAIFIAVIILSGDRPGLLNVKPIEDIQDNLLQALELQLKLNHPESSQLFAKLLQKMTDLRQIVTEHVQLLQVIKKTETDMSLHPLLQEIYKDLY
How it was run: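 U373 glioblastoma cells were exposed for 6 h. Nuclear extracts were prepared by hypotonic buffer, NP-40 lysis and a protease-inhibitor extraction buffer. Extracts were bound overnight at 4 °C in a PPAR-γ transcription-factor plate, then probed with primary antibody and HRP anti-rabbit secondary, 1 h each at room temperature. Developer ran 45 min, read at 450 nm. Triplicates, mean ± SD versus control.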

[29] = target: Cytoplasmic tyrosine-protein kinase BMX (Homo sapiens) (UniProt P51813); test: Inhibition of BMX at 1 uM by radiometric assay; how it was run: as §4
[30] = target: Tyrosine-protein kinase ZAP-70 (Homo sapiens) (UniProt P43403); test: Inhibition of ZAP70 at 1 uM by radiometric assay
[31] = tested on: U-373MG ATCC; test: Inhibition of caspase-like activity of 20S proteasome in human U373 cells at 60 uM after 2 days by bioluminescence assay; assay type: cell-based; how it was run: as §3
[32] = tested on: U-373MG ATCC; test: Inhibition of chymotrypsin-like activity of 20S proteasome in human U373 cells at 60 uM after 2 days by bioluminescence assay; assay type: cell-based; how it was run: as §3
[33] = target: Serine/threonine-protein kinase PAK 2 (Homo sapiens) (UniProt Q13177); test: Inhibition of PAK2 at 1 uM by radiometric assay
[34] = target: ALK tyrosine kinase receptor (Homo sapiens) (UniProt Q9UM73); test: Inhibition of ALK at 1 uM by radiometric assay; how it was run: as §4
Sequence of ALK tyrosine kinase receptor (Homo sapiens) (Q9UM73 19-1620 limits assumed): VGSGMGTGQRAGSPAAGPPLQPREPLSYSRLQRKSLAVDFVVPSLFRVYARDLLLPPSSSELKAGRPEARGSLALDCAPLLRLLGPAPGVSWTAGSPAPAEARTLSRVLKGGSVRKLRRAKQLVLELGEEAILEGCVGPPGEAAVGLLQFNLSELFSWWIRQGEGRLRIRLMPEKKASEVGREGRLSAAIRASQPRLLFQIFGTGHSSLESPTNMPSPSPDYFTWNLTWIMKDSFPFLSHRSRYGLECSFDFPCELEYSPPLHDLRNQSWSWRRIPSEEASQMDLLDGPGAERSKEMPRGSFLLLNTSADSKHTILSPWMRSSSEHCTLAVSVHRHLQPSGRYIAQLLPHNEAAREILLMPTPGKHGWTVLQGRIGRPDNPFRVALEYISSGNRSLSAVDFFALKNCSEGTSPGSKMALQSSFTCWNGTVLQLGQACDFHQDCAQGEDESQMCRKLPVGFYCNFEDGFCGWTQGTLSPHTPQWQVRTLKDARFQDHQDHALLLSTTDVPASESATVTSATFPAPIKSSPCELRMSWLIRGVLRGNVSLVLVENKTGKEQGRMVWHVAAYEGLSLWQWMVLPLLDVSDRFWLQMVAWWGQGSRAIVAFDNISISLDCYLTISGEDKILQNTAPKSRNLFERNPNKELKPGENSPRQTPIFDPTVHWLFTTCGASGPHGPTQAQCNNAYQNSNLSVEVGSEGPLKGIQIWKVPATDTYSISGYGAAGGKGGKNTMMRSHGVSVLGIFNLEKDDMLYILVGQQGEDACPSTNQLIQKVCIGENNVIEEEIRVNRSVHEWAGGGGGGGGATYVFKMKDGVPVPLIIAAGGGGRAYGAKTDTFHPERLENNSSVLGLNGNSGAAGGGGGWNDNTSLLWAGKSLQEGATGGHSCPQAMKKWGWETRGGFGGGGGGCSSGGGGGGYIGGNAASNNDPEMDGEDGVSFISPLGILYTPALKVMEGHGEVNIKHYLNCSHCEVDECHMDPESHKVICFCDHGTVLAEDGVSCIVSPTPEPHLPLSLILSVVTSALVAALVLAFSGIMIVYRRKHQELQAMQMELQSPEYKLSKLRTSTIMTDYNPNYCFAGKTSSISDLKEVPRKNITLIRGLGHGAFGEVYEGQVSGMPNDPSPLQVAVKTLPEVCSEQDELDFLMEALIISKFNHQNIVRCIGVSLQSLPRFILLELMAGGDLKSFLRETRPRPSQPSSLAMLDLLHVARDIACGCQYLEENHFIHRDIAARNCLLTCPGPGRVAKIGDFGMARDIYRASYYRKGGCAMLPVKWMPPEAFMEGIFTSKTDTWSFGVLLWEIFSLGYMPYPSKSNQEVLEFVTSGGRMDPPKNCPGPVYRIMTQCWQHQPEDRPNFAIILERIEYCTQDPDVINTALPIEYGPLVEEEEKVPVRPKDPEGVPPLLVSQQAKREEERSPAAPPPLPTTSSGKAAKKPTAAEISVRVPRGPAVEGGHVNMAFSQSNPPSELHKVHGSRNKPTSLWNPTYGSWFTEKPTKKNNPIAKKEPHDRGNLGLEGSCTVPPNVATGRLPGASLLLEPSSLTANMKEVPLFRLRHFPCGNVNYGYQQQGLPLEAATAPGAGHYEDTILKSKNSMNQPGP

Sequence of Tyrosine-protein kinase Fes/Fps (Homo sapiens) (P07332 whole entry): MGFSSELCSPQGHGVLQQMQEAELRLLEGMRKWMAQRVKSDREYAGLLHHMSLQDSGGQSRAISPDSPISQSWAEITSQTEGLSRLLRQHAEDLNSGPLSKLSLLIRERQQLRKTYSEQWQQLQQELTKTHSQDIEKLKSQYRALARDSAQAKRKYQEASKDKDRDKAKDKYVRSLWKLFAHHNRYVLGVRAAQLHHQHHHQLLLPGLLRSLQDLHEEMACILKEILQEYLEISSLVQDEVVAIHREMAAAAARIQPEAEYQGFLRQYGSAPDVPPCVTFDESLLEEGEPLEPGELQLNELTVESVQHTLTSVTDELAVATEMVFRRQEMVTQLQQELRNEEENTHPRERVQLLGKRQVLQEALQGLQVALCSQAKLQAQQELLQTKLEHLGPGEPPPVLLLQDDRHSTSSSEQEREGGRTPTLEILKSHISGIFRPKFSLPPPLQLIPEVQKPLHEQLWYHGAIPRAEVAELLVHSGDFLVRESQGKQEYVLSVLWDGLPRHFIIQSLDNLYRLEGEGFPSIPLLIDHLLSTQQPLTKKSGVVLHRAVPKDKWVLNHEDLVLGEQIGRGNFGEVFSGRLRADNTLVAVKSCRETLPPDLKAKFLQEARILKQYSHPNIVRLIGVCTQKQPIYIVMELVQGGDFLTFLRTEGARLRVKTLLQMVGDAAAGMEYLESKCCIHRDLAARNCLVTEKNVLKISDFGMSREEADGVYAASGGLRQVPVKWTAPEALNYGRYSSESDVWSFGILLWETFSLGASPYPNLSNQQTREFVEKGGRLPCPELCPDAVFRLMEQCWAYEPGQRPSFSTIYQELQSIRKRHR
Sequence of Megakaryocyte-associated tyrosine-protein kinase (Homo sapiens) (P42679 whole entry): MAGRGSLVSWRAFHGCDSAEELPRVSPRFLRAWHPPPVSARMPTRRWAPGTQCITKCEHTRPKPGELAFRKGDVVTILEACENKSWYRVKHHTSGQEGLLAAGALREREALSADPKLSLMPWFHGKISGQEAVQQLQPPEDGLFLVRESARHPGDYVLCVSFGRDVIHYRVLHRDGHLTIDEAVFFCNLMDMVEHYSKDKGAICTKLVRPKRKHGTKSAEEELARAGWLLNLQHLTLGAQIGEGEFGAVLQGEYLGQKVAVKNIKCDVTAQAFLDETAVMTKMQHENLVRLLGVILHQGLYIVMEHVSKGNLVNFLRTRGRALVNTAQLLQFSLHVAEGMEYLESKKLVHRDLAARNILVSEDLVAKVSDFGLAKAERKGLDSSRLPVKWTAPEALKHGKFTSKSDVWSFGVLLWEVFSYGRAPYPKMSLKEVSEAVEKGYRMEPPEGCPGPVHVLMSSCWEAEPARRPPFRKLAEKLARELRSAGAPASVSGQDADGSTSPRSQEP
Sequence of Insulin-like growth factor 1 receptor (Homo sapiens) (P08069 31-736 limits assumed): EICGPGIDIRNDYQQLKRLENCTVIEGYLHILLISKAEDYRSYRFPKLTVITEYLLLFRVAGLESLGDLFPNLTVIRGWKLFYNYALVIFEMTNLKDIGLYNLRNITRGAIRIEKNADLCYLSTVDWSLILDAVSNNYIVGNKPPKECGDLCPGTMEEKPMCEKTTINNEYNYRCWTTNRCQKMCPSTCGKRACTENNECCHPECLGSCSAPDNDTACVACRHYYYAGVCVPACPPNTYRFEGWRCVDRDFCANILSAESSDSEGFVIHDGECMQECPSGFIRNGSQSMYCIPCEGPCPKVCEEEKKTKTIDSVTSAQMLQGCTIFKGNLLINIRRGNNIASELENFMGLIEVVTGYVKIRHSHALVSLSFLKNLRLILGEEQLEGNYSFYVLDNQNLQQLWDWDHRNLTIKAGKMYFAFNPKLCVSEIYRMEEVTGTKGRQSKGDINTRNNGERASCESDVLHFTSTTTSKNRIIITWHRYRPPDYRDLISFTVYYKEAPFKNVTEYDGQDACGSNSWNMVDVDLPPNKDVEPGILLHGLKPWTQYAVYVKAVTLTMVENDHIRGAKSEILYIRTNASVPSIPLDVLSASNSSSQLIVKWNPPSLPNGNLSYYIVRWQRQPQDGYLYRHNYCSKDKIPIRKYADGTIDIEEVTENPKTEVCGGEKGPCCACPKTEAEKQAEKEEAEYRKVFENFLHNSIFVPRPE
Sequence of Insulin-like growth factor 1 receptor (Homo sapiens) (P08069 741-1367 limits assumed): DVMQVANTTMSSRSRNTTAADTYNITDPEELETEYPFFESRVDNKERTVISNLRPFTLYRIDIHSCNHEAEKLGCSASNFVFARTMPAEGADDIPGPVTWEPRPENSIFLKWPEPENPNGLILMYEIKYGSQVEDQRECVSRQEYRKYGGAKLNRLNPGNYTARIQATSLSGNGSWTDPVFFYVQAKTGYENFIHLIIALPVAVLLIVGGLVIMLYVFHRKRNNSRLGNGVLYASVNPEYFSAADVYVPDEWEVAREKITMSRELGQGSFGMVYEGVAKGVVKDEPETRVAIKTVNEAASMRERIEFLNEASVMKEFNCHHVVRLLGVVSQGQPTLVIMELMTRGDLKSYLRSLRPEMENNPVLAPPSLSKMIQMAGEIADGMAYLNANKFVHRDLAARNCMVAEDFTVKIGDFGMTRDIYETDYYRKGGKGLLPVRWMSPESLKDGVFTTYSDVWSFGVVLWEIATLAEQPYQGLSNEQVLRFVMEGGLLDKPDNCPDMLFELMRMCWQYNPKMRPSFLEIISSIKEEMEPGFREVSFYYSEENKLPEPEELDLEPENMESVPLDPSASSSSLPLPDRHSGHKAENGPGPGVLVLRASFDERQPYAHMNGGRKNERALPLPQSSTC
Sequence of Fibroblast growth factor receptor 2 (Homo sapiens) (P21802 22-821 limits assumed): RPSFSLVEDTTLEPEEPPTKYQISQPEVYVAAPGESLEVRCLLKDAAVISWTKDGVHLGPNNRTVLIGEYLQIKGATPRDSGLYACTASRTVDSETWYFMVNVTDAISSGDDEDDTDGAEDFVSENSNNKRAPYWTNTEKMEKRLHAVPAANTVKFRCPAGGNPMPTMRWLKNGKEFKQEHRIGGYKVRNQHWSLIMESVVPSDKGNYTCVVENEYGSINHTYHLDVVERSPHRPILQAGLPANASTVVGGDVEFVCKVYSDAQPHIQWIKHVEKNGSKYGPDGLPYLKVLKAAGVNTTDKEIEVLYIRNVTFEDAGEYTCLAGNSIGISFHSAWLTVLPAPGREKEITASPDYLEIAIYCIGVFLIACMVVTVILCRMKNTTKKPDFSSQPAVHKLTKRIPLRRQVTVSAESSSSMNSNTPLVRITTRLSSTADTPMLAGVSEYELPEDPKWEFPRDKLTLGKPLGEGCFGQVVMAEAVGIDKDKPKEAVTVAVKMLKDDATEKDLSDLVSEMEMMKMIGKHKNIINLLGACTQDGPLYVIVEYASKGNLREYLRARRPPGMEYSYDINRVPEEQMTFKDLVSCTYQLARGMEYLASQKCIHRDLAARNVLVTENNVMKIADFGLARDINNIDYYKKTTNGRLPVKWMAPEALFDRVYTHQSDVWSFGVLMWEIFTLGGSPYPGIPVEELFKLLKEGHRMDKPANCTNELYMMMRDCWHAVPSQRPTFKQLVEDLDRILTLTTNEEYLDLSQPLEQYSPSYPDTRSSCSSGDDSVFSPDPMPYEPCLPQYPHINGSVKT

- remaining at 168 h [1]: 99%
- GI50 [2]: 41 µM
- GI50 [4]: 42 µM
- GI50 [5]: 46 µM
- GI50 [6]: 65 µM
- GI50 [9]: 29 µM
Compound: CCOC(=O)CCNC(=O)NCCNC(=O)[C@@]1(C)CC[C@]2(C)CC[C@]3(C)C(=CC(=O)[C@@H]4[C@@]5(C)CC[C@H](O)C(C)(C)[C@@H]5CC[C@]43C)[C@@H]2C1
- GI50 [3]: 71 µM
- GI50 [7]: 42 µM
- GI50 [8]: 42 µM

- remaining at 168 h [1]: 98%
- GI50 [2]: 28 µM
- GI50 [4]: 25 µM
- GI50 [5]: 30 µM
- GI50 [6]: 37 µM
- GI50 [9]: 28 µM
Compound: CC1(C)[C@@H](O)CC[C@]2(C)[C@H]3C(=O)C=C4[C@@H]5C[C@@](C)(C(=O)NCCNC(=O)c6ccc(F)cc6)CC[C@]5(C)CC[C@@]4(C)[C@]3(C)CC[C@@H]12
- GI50 [3]: 35 µM
- GI50 [7]: 31 µM
- GI50 [8]: 29 µM

- inhibition [10]: 50%
- remaining at 168 h [1]: 98%
- GI50 [2]: 4 µM
- GI50 [4]: 4 µM
- GI50 [5]: 8 µM
- inhibition [14]: 59%
- inhibition [15]: 64%
- inhibition [18]: 72%
- GI50 [6]: 9 µM
- inhibition [22]: 64%
- inhibition [23]: 64%
- inhibition [25]: 67%
- Activity [28]: Active
- inhibition [29]: 52%
- inhibition [30]: 67%
- GI50 [9]: 7 µM
- inhibition [33]: 51%
- inhibition [34]: 69%
Compound: CC1(C)[C@@H](O)CC[C@]2(C)[C@H]3C(=O)C=C4[C@@H]5C[C@@](C)(C(=O)NCCNC(=O)Nc6cc(C(F)(F)F)cc(C(F)(F)F)c6)CC[C@]5(C)CC[C@@]4(C)[C@]3(C)CC[C@@H]12
- GI50 [3]: 12 µM
- Activity [11]: inactive
- inhibition [12]: Active
- Activity [13]: inactive
- inhibition [16]: Active
- inhibition [17]: Active
- inhibition [19]: Active
- Activity [20]: inactive
- inhibition [21]: Active
- inhibition [24]: Active
- GI50 [7]: 6 µM
- Activity [26]: inactive
- inhibition [27]: Active
- GI50 [8]: 6 µM
- inhibition [31]: Active
- inhibition [32]: Active
